Values after ≈ are worked out from the molar mass of the structure shown. Active and inactive are the calls of the source. The calls are words filed in the database; no cut-off is given here.
What was measured:
Candida albicans [1] = assay: Antifungal activity against Candida albicans after 48 hrs by agar disk diffusion assay; format: functional
How it was run: (§1)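 Fungal isolates (PSG Hospital, Coimbatore) grown on Sabouraud dextrose agar; agar well diffusion with compounds in DMSO at 0 (control), 25, 50, 75, 100. DMSO negative control, fluconazole ([…]) positive control. Plates held 28 ± 2 °C for 48 h; zone of inhibition diameter recorded in mm.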

HCT-15 [2] = assay: Cytotoxicity against human HCT15 cells after 48 hrs by SRB assay; format: functional, cell-based; conditions: HCT-15, 48 h
How it was run: (§2)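 Cells in RPMI-1640 with 10% heat-inactivated FBS, 1 mM NaHCO3, 2 mM L-glutamine, 37 °C, 5% CO2; seeded (B16F10 5 × 10⁴ cells/mL, others 1 × 10⁵ cells/mL), 24 h, then compounds in DMSO at 1.56–50 for 48 h, triplicate wells. TCA fixation, SRB staining 30 min, tris extraction, OD 520 nm; IC50 by linear regression, mean ± SD of three independent experiments; cisplatin positive control.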

SK-OV-3 = assay: Cytotoxicity against human SKOV3 cells up to 50 ug/ml after 48 hrs by SRB assay; format: functional, cell-based; how it was run: as §2
[3] = Cytotoxicity against human SK-MEL-12 cells up to 50 ug/ml after 48 hrs by SRB assay; format: functional, cell-based; how it was run: as §2
Aspergillus niger [4] = assay: Antifungal activity against Aspergillus niger at 50 ug/ml after 48 hrs by agar disk diffusion assay; format: functional; conditions: read-out: DIZ; how it was run: as §1
B16-F10 [5] = assay: Cytotoxicity against mouse B16F10 cells after 48 hrs by SRB assay; format: functional, cell-based; conditions: B16-F10, 48 h; how it was run: as §2
Staphylococcus aureus [6] = assay: Antibacterial activity against Staphylococcus aureus after 24 hrs by agar disk diffusion assay; format: functional
How it was run: (§3)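 Agar well diffusion on nutrient agar against Gram-positive clinical isolates (PSG Hospital, Coimbatore). Compounds in DMSO tested at 0 (control), 25, 50, 75, 100; DMSO as solvent and negative control; ciprofloxacin ([…]) as positive control. Plates incubated 37 ± 2 °C, 24 h; zone of inhibition diameter read in mm.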

A549 = assay: Cytotoxicity against human A549 cells up to 50 ug/ml after 48 hrs by SRB assay; format: functional, cell-based; how it was run: as §2
Enterococcus faecalis [7] = assay: Antibacterial activity against Enterococcus faecalis after 24 hrs by agar disk diffusion assay; format: functional; how it was run: as §3
[8] = tested on: Radical scavenging activity; assay: Antioxidant activity assessed as DPPH radical scavenging activity upto 600 mg/ml after 30 mins by micro plate reader; format: functional
How it was run: (§4)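 DPPH assay: various compound concentrations brought to volume with ethanol, mixed with 0.1 mM ethanolic DPPH alongside vitamin C standard; shaken 30 min at 24 °C, absorbance read at 517 nm; concentration giving 50% decrease determined.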

Escherichia coli [9] = assay: Antibacterial activity against Escherichia coli after 24 hrs by agar disk diffusion assay; format: functional
How it was run: (§5)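 Gram-negative clinical isolates (PSG Hospital, Coimbatore) tested by agar well diffusion on nutrient agar. Compounds dissolved in DMSO at 0 (control), 25, 50, 75, 100; DMSO was the negative control and ciprofloxacin ([…]) the positive control. Incubation 37 ± 2 °C for 24 h, then inhibition zone diameter measured in mm.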

Staphylococcus aureus [10] = assay: Antibacterial activity against Staphylococcus aureus at 50 ug/ml after 24 hrs by agar disk diffusion assay; format: functional; conditions: read-out: DIZ; how it was run: as §3
Klebsiella pneumoniae [11] = assay: Antibacterial activity against Klebsiella pneumoniae at 50 ug/ml after 24 hrs by agar disk diffusion assay; format: functional; conditions: read-out: DIZ; how it was run: as §5
Escherichia coli [12] = assay: Antibacterial activity against Escherichia coli at 50 ug/ml after 24 hrs by agar disk diffusion assay; format: functional; conditions: read-out: DIZ; how it was run: as §5
Klebsiella pneumoniae [13] = assay: Antibacterial activity against Klebsiella pneumoniae after 24 hrs by agar disk diffusion assay; format: functional; how it was run: as §5
Enterococcus faecalis [14] = assay: Antibacterial activity against Enterococcus faecalis at 50 ug/ml after 24 hrs by agar disk diffusion assay; format: functional; conditions: read-out: DIZ; how it was run: as §3
Aspergillus niger [15] = assay: Antifungal activity against Aspergillus niger after 48 hrs by agar disk diffusion assay; format: functional; how it was run: as §1
Candida albicans [16] = assay: Antifungal activity against Candida albicans at 50 ug/ml after 48 hrs by agar disk diffusion assay; format: functional; conditions: read-out: DIZ; how it was run: as §1
Klebsiella pneumoniae [17] = assay: Antibacterial activity against Klebsiella pneumoniae at 30 ug/ml after 24 hrs by agar disk diffusion assay; conditions: read-out: DIZ
Escherichia coli [18] = assay: Antibacterial activity against Escherichia coli at 30 ug/ml after 24 hrs by agar disk diffusion assay; conditions: read-out: DIZ
Staphylococcus aureus [19] = assay: Antibacterial activity against Staphylococcus aureus at 30 ug/ml after 24 hrs by agar disk diffusion assay; conditions: read-out: DIZ
Enterococcus faecalis [20] = assay: Antibacterial activity against Enterococcus faecalis at 30 ug/ml after 24 hrs by agar disk diffusion assay; conditions: read-out: DIZ
Aspergillus niger [21] = assay: Antifungal activity against Aspergillus niger at 30 ug/ml after 48 hrs by agar disk diffusion assay; format: functional; conditions: read-out: DIZ
How it was run: (§6)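 Agar well diffusion on Sabouraud dextrose agar; fungal strains obtained from a hospital. Compounds dissolved in DMSO, with DMSO as negative control and fluconazole ([…]) as positive control. Plates incubated at 28 ± 2 °C for 48 h. Activity taken as the diameter of the inhibition zone, in mm.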

Candida albicans [22] = assay: Antifungal activity against Candida albicans AT 30 ug/ml after 48 hrs by agar disk diffusion assay; format: functional; conditions: read-out: DIZ; how it was run: as §6
Aspergillus niger [23] = assay: Antifungal activity against Aspergillus niger at 100 ug/ml after 48 hrs by agar disk diffusion assay; format: functional; conditions: read-out: DIZ; how it was run: as §1
Escherichia coli [24] = assay: Antibacterial activity against Escherichia coli at 100 ug/ml after 24 hrs by agar disk diffusion assay; format: functional; conditions: read-out: DIZ; how it was run: as §5
B16-F10 [25] = assay: Cytotoxicity against mouse B16F10 cells up to 50 ug/ml after 48 hrs by SRB assay; format: functional, cell-based; how it was run: as §2
Enterococcus faecalis [26] = assay: Antibacterial activity against Enterococcus faecalis at 100 ug/ml after 24 hrs by agar disk diffusion assay; format: functional; conditions: read-out: DIZ; how it was run: as §3
Candida albicans [27] = assay: Antifungal activity against Candida albicans at 100 ug/ml after 48 hrs by agar disk diffusion assay; format: functional; conditions: read-out: DIZ; how it was run: as §1
Staphylococcus aureus [28] = assay: Antibacterial activity against Staphylococcus aureus at 100 ug/ml after 24 hrs by agar disk diffusion assay; format: functional; conditions: read-out: DIZ; how it was run: as §3
HCT-15 [29] = assay: Cytotoxicity against human HCT15 cells up to 50 ug/ml after 48 hrs by SRB assay; format: functional, cell-based; how it was run: as §2
[30] = tested on: Radical scavenging activity; assay: Antioxidant activity assessed as DPPH radical scavenging activity after 30 mins by micro plate reader; format: functional; how it was run: as §4
Klebsiella pneumoniae [31] = assay: Antibacterial activity against Klebsiella pneumoniae at 100 ug/ml after 24 hrs by agar disk diffusion assay; format: functional; conditions: read-out: DIZ; how it was run: as §5

Row | Compound | MIC (Candida albicans [1]) [µg/mL] | IC50 (SK-OV-3) | IC50 [3] | MIC (Staphylococcus aureus [6]) [µg/mL] | IC50 (A549) | MIC (Enterococcus faecalis [7]) [µg/mL] | MIC (Escherichia coli [9]) [µg/mL] | MIC (Klebsiella pneumoniae [13]) [µg/mL] | MIC (Aspergillus niger [15]) [µg/mL] | also measured
1 | Cc1ccc2[nH]c3c(c2c1)CCc1c-3nc(N)c(C#N)c1-c1ccc(N(C)C)cc1 | > 100 | Not Active | Not Active | 50 (≈ 127 µM) | Not Active | 50 (≈ 127 µM) | 50 (≈ 127 µM) | 50 (≈ 127 µM) | > 100 | IC50 (HCT-15 [2]): 43.5 µg/mL (≈ 111 µM); zone of inhibition at 50 µg/mL (Aspergillus niger [4]): 5 mm; IC50 (B16-F10 [5]): 34.6 µg/mL (≈ 87.9 µM); Activity [8]: inactive; zone of inhibition at 50 µg/mL (Staphylococcus aureus [10]): 17 mm; zone of inhibition at 50 µg/mL (Klebsiella pneumoniae [11]): 18 mm; zone of inhibition at 50 µg/mL (Escherichia coli [12]): 17 mm; zone of inhibition at 50 µg/mL (Enterococcus faecalis [14]): 19 mm; zone of inhibition at 50 µg/mL (Candida albicans [16]): 9 mm
2 | O=C(O)c1cn(C2CC2)c2cc(N3CCNCC3)c(F)cc2c1=O [CIPROFLOXACIN] |  |  |  | 12.5 (≈ 37.7 µM) |  | 12.5 (≈ 37.7 µM) | 12.5 (≈ 37.7 µM) | 12.5 (≈ 37.7 µM) |  | zone of inhibition at 30 µg/mL (Klebsiella pneumoniae [17]): 30 mm; zone of inhibition at 30 µg/mL (Escherichia coli [18]): 27 mm; zone of inhibition at 30 µg/mL (Staphylococcus aureus [19]): 28 mm; zone of inhibition at 30 µg/mL (Enterococcus faecalis [20]): 29 mm
3 | OC(Cn1cncn1)(Cn1cncn1)c1ccc(F)cc1F [FLUCONAZOLE] | 12.5 (≈ 40.8 µM) |  |  |  |  |  |  |  | 12.5 (≈ 40.8 µM) | zone of inhibition at 30 µg/mL (Aspergillus niger [21]): 19 mm; zone of inhibition at 30 µg/mL (Candida albicans [22]): 22 mm
4 | CCOC(=O)c1c(N)nc2c(c1-c1ccccc1)CCc1c-2[nH]c2ccc(C)cc12 | > 100 | Not Active | Not Active | 100 (≈ 252 µM) | Not Active | 100 (≈ 252 µM) | 100 (≈ 252 µM) | 100 (≈ 252 µM) | > 100 | zone of inhibition at 100 µg/mL (Aspergillus niger [23]): 4 mm; zone of inhibition at 100 µg/mL (Escherichia coli [24]): 13 mm; IC50 (B16-F10 [25]): Not Active; zone of inhibition at 100 µg/mL (Enterococcus faecalis [26]): 15 mm; zone of inhibition at 100 µg/mL (Candida albicans [27]): 2 mm; zone of inhibition at 100 µg/mL (Staphylococcus aureus [28]): 14 mm; IC50 (HCT-15 [29]): Not Active; IC50 [30]: 300.84 µg/mL (≈ 757 µM); zone of inhibition at 100 µg/mL (Klebsiella pneumoniae [31]): 16 mm

From ChEMBL document CHEMBL1909519, “L-Proline anchored multicomponent synthesis of novel pyrido[2,3-a]carbazoles; investigation of in vitro antimicrobial, antioxidant, cytotoxicity and structure activity relationship studies” (Eur J Med Chem, 2011)
